Bioassay records as filed in PubChem BioAssay.
procasp7 counter – procaspase-7 activators, primary screen, counter-screen for procaspase-3 activator project, biochemical, absorbance, HTS, human; recombinant procaspase-7, Ac-DEVD-pNA absorbance 405 nm; D23A/D198A/D206A triple mutant, cannot self-cleave; scale: DMSO 0, 5 µM enzyme 100; 0.093% of 330,000 active; AID 463210, 2010; activation, % at 8.5 µM;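 active means percent activation above the screen-wide mean plus 3 SD, cut at about 25% in these data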
Target sequence (P55210 whole entry D23A/D198A/D206A): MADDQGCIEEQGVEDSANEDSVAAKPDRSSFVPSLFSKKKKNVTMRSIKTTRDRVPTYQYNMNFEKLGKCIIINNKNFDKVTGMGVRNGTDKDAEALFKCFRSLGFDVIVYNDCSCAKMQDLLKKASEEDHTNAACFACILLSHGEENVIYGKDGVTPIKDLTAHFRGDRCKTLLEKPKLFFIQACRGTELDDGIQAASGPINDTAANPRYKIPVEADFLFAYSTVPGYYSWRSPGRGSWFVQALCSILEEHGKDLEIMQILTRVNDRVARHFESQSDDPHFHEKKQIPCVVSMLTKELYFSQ
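Assay system – Uncleavable procaspase-7 mutant enzyme · Quantity – 2 µM procaspase-7 mutant as dispensed · Times – 1 h preincubation, 2 h reaction · Dosing – single nominal 8.5 µM compound dose, 0.8% DMSO final · Buffer or medium – Zinc-free 50 mM HEPES buffer, pH 7.4, with NaCl and Triton X-100 · Detection – Epi-absorbance of released pNA at 405 nm, two timepoints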
MsrA inh – bovine MsrA enzyme inhibitors, primary screen, biochemical, absorbance, HTS | Methionine sulfoxide reductase A (Bos taurus) | purified bovine MsrA, absorbance read-out | inhibition, % at 15.5 µM | 0.75% of 360,000 active | AID 651718, 2012; in the data active means inhibition above about 4.5%
procasp3 activ – activators of human procaspase-3 D3A mutant, primary screen, biochemical, absorbance, PC-3 D3A mutant, single concentration; recombinant procaspase-3 D3A, Ac-DEVD-pNA absorbance 405 nm; activation, % at 8.5 µM; 0.11% of 330,000 active;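 active means activation above the mean of all tested compounds plus 3 SD, cut at about 21% in these data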
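material = Procaspase-3 D3A mutant | probe or stimulus = Ac-DEVD-pNA | compound = single dose, 8.5 µM nominal compound, 0.8% DMSO | timing = 1 h preincubation, 2 h reaction | measured by = 405 nm absorbance of p-nitroaniline, reads at 0 and 120 min | benchmarks = DMSO-only low control, 5 µM PC-3 D3A high control | repeats = singlicate, each compound tested once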
MsrA act – bovine MsrA enzyme activators, primary screen, biochemical, absorbance, HTS; purified bovine MsrA, absorbance read-out; activation, % at 10.6 µM; Methionine sulfoxide reductase A (Bos taurus); AID 602163, 2012; 0.3% of 360,000 active; in the data active means activation above about 7.5%
MsrA act confirm – bovine MsrA activators, retest, confirmation, biochemical, absorbance, HTS | shares compounds with MsrA act | purified bovine MsrA, absorbance read-out | activation, % at 10.6 µM | 12% of 1,000 active | AID 602270, 2012; in the data active means activation above about 4%;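 further: enzyme coupled to thioredoxin and thioredoxin reductase with NADPH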
A number is an active result; . = inactive; / = no result given. An excerpt weighted towards active compounds, which were near 1.2% of everything screened.

SMILES	procasp7 counter	MsrA inh	procasp3 activ	MsrA act	MsrA act confirm
O=C1CN(C(=O)c2ccc(Br)o2)C(c2ccccc2)c2cc(F)ccc2N1 (stereo not given)	.	.	.	12.3	.
O=C1CS/C(=N/N=C/c2ccc(OS(=O)(=O)c3ccccc3)cc2)N1	.	.	.	.	/
COc1ccc(-c2oc(=O)c3cc(OC)c(OC)cc3c2-c2cc(F)cc(OC)c2)cc1	.	.	.	.	/
CC(C=NN=C1C(=O)Nc2ccccc21)=Cc1ccccc1	/	.	/	/	/
Cc1ccc(NCc2nnc3n2CCCCC3)c(C)c1	.	.	.	8.2	.
O=S1(=O)CCOC[C@H](c2ccccc2)N1Cc1cccc(F)c1	.	.	.	11.0	.
OCCNc1nc(SCc2ccccc2)nc2sc3c(c12)CCC3	/	.	/	14.4	.
CC1(C)OC(=O)C(=NNc2ccccc2)C(=O)O1	.	.	.	.	/
CC(C)c1ccc(/C=N/NC(=O)c2ccccc2Cl)cc1	.	.	.	13.0	.
O=C(c1ccc(Cl)cc1Cl)N1CCC(c2nc3c(nnn3Cc3ccco3)c(=O)[nH]2)CC1	.	.	.	23.1	.
NS(=O)(=O)c1cccc(NC(=O)COC(=O)/C(=C/c2cccs2)c2cccs2)c1	.	.	.	.	/
O=C(O)C1C2CC(C(Br)C2Br)C1C(=O)O (stereo not given)	/	.	/	15.4	.
CCOc1ccc(-c2nnc(NC3=NCCCCC3)o2)cc1	.	.	.	10.2	.
Cc1nnc(NC(=O)c2nc(S(=O)(=O)Cc3ccccc3)ncc2Cl)s1	.	.	.	11.3	.
COC(=O)c1[nH]c2ccccc2c1NC(=O)Oc1ccccc1	.	.	.	.	/
CC(=O)NNc1ccc(C(F)(F)F)cc1[N+](=O)[O-]	.	.	.	.	/
CC(=O)Nc1nnc(Cc2ccccc2)s1	.	.	.	8.6	.
CC(=O)NCc1ccc(OCCCN2CCC(C(O)(c3ccccc3)c3ccccc3)CC2)cc1	/	.	/	/	/
Cc1cc(C)nc(NC2=NCC(=O)N2c2ccccc2)n1	.	.	.	.	/
Cc1cc2c(c(=O)o1)[C@@]1(C(=O)N(C)c3ccc([N+](=O)[O-])cc31)C1=C(CCCC1=O)O2	/	.	/	/	/
O=C(Nc1cccnc1Cl)c1cccs1	.	.	.	16.8	.
Oc1cccc(/C=N/n2c(C3CCCCC3)n[nH]c2=S)c1	.	.	.	.	/
Cc1noc(NS(=O)(=O)c2ccc(NC(=O)c3nn(-c4ccc(F)cc4)ccc3=O)cc2)c1C	.	.	.	.	/
S=c1[nH]c2cc(Cl)ccc2s1	.	.	.	12.1	4.8
Cc1cc(NS(=O)(=O)c2ccc(NC(=O)CCCC(=O)O)cc2)nc(C)n1	.	.	.	8.2	.
SMILES	procasp7 counter	MsrA inh	procasp3 activ	MsrA act	MsrA act confirm
CC(=O)Nc1nonc1NC(C)=O	.	.	.	.	/
CC(=O)Nc1ccc(C(=O)OCC(=O)c2cccc([N+](=O)[O-])c2)cc1	.	.	.	8.4	.
COc1ccc(C(=O)NC(=O)COC(=O)C2CC2C)cc1 (stereo not given)	.	.	.	8.0	.
C/C(=N\NC(=O)c1ccncc1)c1cc2ccccc2o1	.	.	.	.	/
O=C(NCc1ccccc1)[C@@H]1CCCN1C(=O)[C@H]1CCCN1C(=O)N1CCCCC1	/	.	/	/	/
CC(C)c1ncc(C(O)c2cccc3ccccc23)n1C (stereo not given)	.	.	.	13.4	.
COC(=O)C1=C(C)N(Cc2cccc(C(F)(F)F)c2)C(=NCc2ccc(OC)cc2)NC1c1ccc(F)cc1 (stereo not given)	/	.	/	/	/
COc1ccc(Cc2nnc(NC(=O)Nc3ccccc3F)s2)cc1OC	.	.	.	11.0	.
CC(=O)N(Cc1ccccc1)c1nccs1	/	.	/	/	/
